Screens (PubChem BioAssay)
This is one part of a sample in which hits are shown more often than they occur.
NALP3 yeast inh = NALP3 inhibition in yeast | Yeast reconstituted NLRP3/ASC/caspase-1, beta-gal luminescence, 24 h | inhibition, % at 10 µM | hit rate 0.39% among 330,000 | AID 2825;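 active means inhibition of 50% or more; inactive means inhibition below 50%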;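 further: plate controls were induced DMSO wells for no effect and uninduced yeast grown without galactose for full effect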
NALP1 inh = blocks the NALP1 inflammasome reconstituted in yeast; AID 2071; S. cerevisiae NALP1/ASC/caspase-1 growth, X-gal OD620, 72 h; inhibition, % at 10 µM; hit rate 0.61% among 280,000; in the data active means inhibition mostly above about 24%, no sharp cut-off; inactive means mostly below about 32%
T cruzi inh = T. cruzi replication inhibition | hit rate 1.4% among 300,000 | T. cruzi beta-gal in NIH3T3, luminescence, 90 h | inhibition, % (no concentration beside the values);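 active means mean inhibition across valid replicates above about 55%, limit read from the data; inconclusive means mean below that limit but half or more replicates reach it; inactive means mean below it, under half of replicates reach it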;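 further: signal also drops with host cell toxicity which is not excluded here; 0% = plate median of DMSO wells and 100% = zero luminescence signal; higher percent means less beta-gal luminescence so fewer parasites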
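Material: NIH/3T3 host cells with β-galactosidase reporter T. cruzi; Input: 5,000 host fibroblasts per well; Medium: DMEM, 2% fetal bovine serum; Compound: 50 nL DMSO compound solution per well; Schedule: 3 h host attachment, then at least 90 h co-culture; Detection: luminescent β-galactosidase signal after 60 min lysis.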
L major viab = Leishmania major promastigote growth inhibition | AID 1063 | Leishmania major promastigotes, resazurin fluorescence viability | inhibition, % at 10 µM | hit rate 9% among 200,000; in the data active means inhibition above about 50%;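 further: promastigotes grown with compound for 44 hours at 28 °C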
PolyA inh = inhibitors of polyadenylation in S. cerevisiae. activity score, % at 12 µM. S. cerevisiae SKY197-pL101 polyadenylation reporter, beta-gal luminescence; efflux-impaired pdr1/pdr3 knockout yeast; score 100 = 6 SD above DMSO. hit rate 0.02% among 300,000;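 active means lowest replicate activity score at least 50, where 100 means six control SD above control mean; inconclusive means lowest score under 50 but half or more replicates reach 50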;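 further: yeast exposed to compound for 9 h at 30 °C; higher score means more reporter readthrough which indicates perturbed polyadenylation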
Calb FLC = affects C. albicans growth with fluconazole. C. albicans CaCi-2 + fluconazole, Alamar Blue growth, 48 h. growth inhibition, % (test concentration not listed). AID 1979. hit rate 0.57% among 300,000;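 active means growth inhibition above about 58% in most replicates, limit read from the data, passing the limit was not always enough; inconclusive means exactly half the replicates above a set limit; inactive means most replicates below a set limit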;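 further: all wells also contain fluconazole at 8 µg/ml as a sub-toxic cotreatment; 0% = median of DMSO wells and 100% = median of geldanamycin control wells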
* marks the source's active call; other numbers are inactive results; u = inconclusive; x = not tested or not shown.

SMILES | NALP3 yeast inh | NALP1 inh | T cruzi inh | L major viab | PolyA inh | Calb FLC
COc1ccccc1C(=O)NNC(=O)C(=O)N1CCCCC1 | 6 | 16 | -22 | x | -9 | 9
COc1ccc(O)c(CN2CCN(CCc3ccccc3)C(CCO)C2)c1 (stereo not given) | 18 | 8 | 2 | 77* | 0 | -9
CC1(c2ccc3c(c2)OCCCO3)NC(=O)N(CC(=O)NCCc2ccccc2)C1=O (stereo not given) | 11 | x | x | x | x | x
CC1CCCN(CCCNC(=O)c2ccc(N3CCCC3=O)cc2)C1 (stereo not given) | 8 | 25 | -17 | x | -11 | -4
Cc1c(C(=O)Nc2cccc(Cl)c2)c2ccccn2c1CCc1ccncc1 | x | 26 | 56* | 75* | -3 | 11
COc1cc(OC)cc(C(=O)Nc2nnc(NC(=S)Nc3ccccc3)s2)c1 | 18 | 4 | 5 | 55* | -17 | 8
O=C(NC(=S)Nc1ccc(NC(=O)c2cccs2)cc1)c1cc2ccccc2o1 | 4 | 19 | 3 | 85* | 11 | -7
Cc1[nH]c2c(C)cccc2c1CCNC(=O)c1ccc2c(c1[N+](=O)[O-])C(=O)c1ccccc1C2=O | 36 | 13 | 21 | 100* | 3 | 5
CCOC(=O)C1CCN(c2c(C(=O)c3ccccc3)cnc3ccc(CC)cc23)CC1 | 11 | 18 | 0 | 55* | -12 | 0
Cc1cccc(-c2nsc(SCC(=O)NCc3ccc4c(c3)OCO4)n2)c1 | 11 | 1 | 11 | 4 | -29 | -53
Nc1c(N(CCC2=CCCCC2)C(=O)c2ccc([N+](=O)[O-])o2)c(=O)[nH]c(=O)n1Cc1ccccc1 | 16 | x | 66* | x | -11 | -2
N/C(CN1CCSCC1)=N\OCc1c(F)cccc1Cl | -19 | 32 | -5 | x | 12 | 2
O=C(/C=C/c1cn(-c2ccccc2)nc1-c1cccnc1)c1ccco1 | 12 | 0 | 4 | 100* | -20 | 56
Cc1c(O)c2cccnc2[nH]c1=O | -7 | 30 | 14 | 49 | 14 | -7
CN(C)CCCN(C(=O)c1ccco1)c1nc2ccc(F)cc2s1 | 9 | 13 | 48 | 4 | -8 | -4
Cc1nnc(SCC(=O)NCc2ccc3c(c2)OCO3)[nH]c1=O | 27 | 16 | 0 | -8 | -32 | -7
Brc1ccc(CSc2nnc(-c3cnccn3)n2Cc2ccco2)cc1 | 5 | 33 | 14 | 9 | -7 | 99*
CCc1ccccc1NC(=O)CSc1nnc(C2CC2)n1CC1CCCO1 (stereo not given) | -1 | 26 | -9 | x | -13 | 17
O=C1CC(Sc2nnnn2-c2ccccc2)C(=O)N1c1cccc(Cl)c1 (stereo not given) | 4 | 51 | -7 | 71* | -8 | -4
O=C(Nc1ncccn1)C1c2ccccc2Oc2ccccc21 | 28 | -6 | 0 | 55* | 13 | -13
CCCCCCCCCCCCCCCC(O)C(N)CO (stereo not given) | 41 | 41 | 9 | 100* | 2 | x
COc1ccc(C(=O)N2CCN(C3CCC(c4ccccc4)CC3)CC2)cc1OC (stereo not given) | -3 | 8 | 40 | 88* | -12 | 4
COc1ccc2[nH]c(C)c(CCN(Cc3cccs3)C(=S)Nc3ccc(F)cc3)c2c1 | 27 | 29 | 55* | 40 | -12 | 0
Cc1ccc(-n2c(CNc3ccc(C)c(Cl)c3)n[nH]c2=S)cc1 | 27 | 4 | -10 | 12 | -11 | 8
C=CCOc1ccc(C(=O)/C=C2/C(=O)Nc3ccccc32)cc1 | 36 | 3 | 21 | x | -18 | 13
SMILES | NALP3 yeast inh | NALP1 inh | T cruzi inh | L major viab | PolyA inh | Calb FLC
CN(C)c1ccc(C(=S)N2CCN(S(=O)(=O)c3ccccc3)CC2)cc1 | -4 | 10 | 56* | x | 2 | -16
O=C(Cn1nc(Cc2ccncc2)c2ccccc2c1=O)N1CCN(C(=O)c2ccco2)CC1 | -6 | 36 | -9 | -10 | 14 | -4
COc1ccc(-c2c(C)c3ccc(O)cc3oc2=O)cc1 | 19 | 8 | -9 | x | -13 | 6
COc1cc(OC)cc(C(=O)NCC(=O)Nc2ccc(-c3ccccc3)cc2)c1 | 32 | 16 | 14 | x | -15 | -7
COc1ccc(-n2c(-c3cccc(C)c3[N+](=O)[O-])n[nH]c2=S)cc1 | 27 | 5 | 4 | -8 | 7 | 74*
c1cnc(N2CCN(Cc3c[nH]c4ccccc34)CC2)nc1 | 6 | 9 | 50 | 0 | 8 | 16
Cc1ccc(Sc2ccc([N+](=O)[O-])cc2[N+](=O)[O-])nc1 | 26 | 18 | 25 | 58* | -21 | 33
O=C1CSC(=Nc2ccccc2)N1 | 7 | 7 | 1 | -8 | 0 | 7
CNCc1ccc(OCc2ccccc2)c(OC)c1 | 17 | 34 | 25 | 80* | -8 | -9
CCC(=O)N1CCN(c2ccc(NC(=S)NC(=O)c3cc4ccccc4o3)cc2)CC1 | 7 | 15 | -22 | x | -9 | -10
O=C(Nc1ccc(S(=O)(=O)Nc2nccs2)cc1)c1ccc(N2C(=O)c3ccccc3C2=O)cc1 | 15 | 2 | -10 | 101* | -1 | 4
COc1ccc(-c2cc3c(=O)n(CC(=O)Nc4cccc(Cl)c4)nc(C)n3n2)cc1 | 14 | 8 | -14 | x | -3 | -7
CCOc1nc(N=C(N)N)nc2c(C)cccc12 | 9 | 18 | 43 | 100* | 10 | 46
CC1(C)CC(CCNS(=O)(=O)c2ccccc2)(c2ccccc2)CCO1 (stereo not given) | 20 | 38 | 3 | 100* | 3 | -5
CCC(CO)N=C1CC(C)(C)CC(=O)/C1=C(/O)CCCN1C(=O)c2ccccc2C1=O (stereo not given) | 16 | -5 | 4 | 4 | -2 | 13
CCOC(=O)C1CCN(C(c2cc3ccc(C)cc3[nH]c2=O)c2nnnn2C2CCCCC2)CC1 (stereo not given) | 3 | -3 | 12 | 88* | 7 | 13
O=C(Nc1nnc(-c2ccccc2Cl)o1)c1ccc(S(=O)(=O)N2CCCCCC2)cc1 | 4 | -9 | 47 | 99* | 6 | 1
O=C1CC(SC(=Nc2ccccc2)Nc2ccccc2)C(=O)N1c1cccc(Cl)c1 (stereo not given) | 5 | 14 | 32 | 61* | 1 | 16
O=C(CCn1c(=O)oc2ccccc21)NCc1cccs1 | 5 | -1 | -24 | 0 | 7 | -3
CN(C)c1ccc(NC(=O)CCCCCn2nnc3ccccc3c2=O)cc1 | 18 | -32 | 14 | x | 11 | -8
